Data on 15 molecules can be found in ChEMBL document CHEMBL2086368, “Sulfonilamidothiopyrimidone and thiopyrimidone derivatives as selective COX-2 inhibitors: synthesis, biological evaluation, and docking studies” (Eur J Med Chem, 2012).

Data set [1] has as its system PBL. The experiment in a line: Cytotoxicity against IL2-stimulated human PBL assessed as cell death at 10 uM after 24 hrs by MTT assay. In kind it is cell-based. The method, boiled down:
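IL-2-treated human PBLs given 1, 10 or 50 (micromolar) test agent for 24 h. Viability read by MTT (0.15 mg/ml, 4 h, 37 °C) reduction to formazan, absorbance at 570 nm with 655 nm reference. DMSO served as cell-death control.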

The subject of data set [2] is PBL. The data set can be described thus: Inhibition of COX2 expression in PMA-Ion-stimulated human PBL at 10 uM after 20 hrs by Western blot analysis. In kind it is functional, cell-based. The method, boiled down: (§1)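 PBLs treated with PMA 15 ng/ml plus ionomycin, alone or with inhibitor, for 20 h at 37 °C; NS398 as inhibition control. Lysates quantified by BCA, resolved on 10% SDS-PAGE, semidry-blotted to PVDF, probed with rabbit anti-human COX-2 (1:500) and anti-α-tubulin loading control, ECL detection.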

Data set [3] has as its system PBL. The experiment in a line: Antiproliferative activity against human PBL assessed as incorporation of BrdU at 10 uM after 2 to 24 hrs. In kind it is cell-based. Put shortly: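 Human PBLs in RPMI 1640 with 10% heat-inactivated FCS, 1% penicillin/streptomycin, 2 mM L-glutamine, stimulated with PHA and 60 U/ml IL-2; exposed to test agent for 24 h at 37 °C, 5% CO2. DNA synthesis read by immunochemical detection of incorporated BrdU after partial DNA denaturation.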

The target in data set [4] is T1, Prostaglandin G/H synthase 2 (Homo sapiens) (UniProt P35354).
T1 sequence (whole entry): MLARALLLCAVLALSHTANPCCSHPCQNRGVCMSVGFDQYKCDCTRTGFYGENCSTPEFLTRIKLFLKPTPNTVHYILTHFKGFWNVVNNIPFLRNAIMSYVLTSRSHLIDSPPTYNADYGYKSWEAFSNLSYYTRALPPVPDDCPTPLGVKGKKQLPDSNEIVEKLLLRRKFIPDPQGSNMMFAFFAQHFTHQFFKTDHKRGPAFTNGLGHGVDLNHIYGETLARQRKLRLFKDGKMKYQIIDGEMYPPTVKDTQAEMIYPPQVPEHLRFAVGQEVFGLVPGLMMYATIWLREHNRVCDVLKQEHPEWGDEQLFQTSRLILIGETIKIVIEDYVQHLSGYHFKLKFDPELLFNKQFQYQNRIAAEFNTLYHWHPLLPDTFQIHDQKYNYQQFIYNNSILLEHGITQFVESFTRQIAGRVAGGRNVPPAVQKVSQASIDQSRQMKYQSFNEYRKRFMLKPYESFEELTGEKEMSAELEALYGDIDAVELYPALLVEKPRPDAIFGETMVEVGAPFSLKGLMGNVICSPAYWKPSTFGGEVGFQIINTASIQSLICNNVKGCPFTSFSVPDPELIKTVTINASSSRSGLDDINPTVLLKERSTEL
The data set can be described thus: Inhibition of COX2-mediated PGE2 production in PMA-Ion-stimulated human PBL at 10 uM after 24 hrs by ELISA.

For data set [5], the target named is Prostaglandin G/H synthase 2 (Ovis aries) (UniProt P79208). The conditions noted are these: at 5 nM.
Sequence of Prostaglandin G/H synthase 2 (Ovis aries) (P79208 whole entry, looked up): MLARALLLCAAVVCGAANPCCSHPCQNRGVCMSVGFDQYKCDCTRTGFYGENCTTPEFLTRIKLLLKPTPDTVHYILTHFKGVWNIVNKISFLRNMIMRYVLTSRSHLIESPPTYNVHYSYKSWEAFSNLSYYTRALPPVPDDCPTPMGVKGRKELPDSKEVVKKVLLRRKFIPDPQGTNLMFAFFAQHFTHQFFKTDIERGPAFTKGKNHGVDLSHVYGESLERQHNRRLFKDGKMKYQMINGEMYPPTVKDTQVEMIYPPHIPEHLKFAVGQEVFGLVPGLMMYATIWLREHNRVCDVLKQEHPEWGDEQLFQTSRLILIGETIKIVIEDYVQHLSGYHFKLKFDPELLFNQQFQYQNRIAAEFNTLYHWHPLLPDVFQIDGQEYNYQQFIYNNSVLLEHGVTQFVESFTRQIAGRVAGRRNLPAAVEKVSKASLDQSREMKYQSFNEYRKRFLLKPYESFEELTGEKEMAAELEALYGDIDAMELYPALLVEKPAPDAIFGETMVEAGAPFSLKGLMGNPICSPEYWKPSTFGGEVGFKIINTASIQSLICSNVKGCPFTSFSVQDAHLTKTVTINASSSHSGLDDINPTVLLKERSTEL
Data set [6] has as its target T1, Prostaglandin G/H synthase 2 (Homo sapiens). The data set can be described thus: Increase of COX2-mediated PGE2 production in PMA-Ion-stimulated human PBL at 10 uM after 24 hrs by ELISA.
For data set [7] the target is unchanged. The experiment in a line: Increase of COX2-mediated PGE2 production in PMA-Ion-stimulated human PBL at 10 uM after 24 hrs by ELISA relative to control.
The test system of data set [8] is PBL. The experiment in a line: Inhibition of COX2 expression in PMA-Ion-stimulated human PBL at 5 uM after 20 hrs by Western blot analysis. In kind it is functional, cell-based. Put shortly:
as §1
(Immunoblotting shows a protein as a band on a membrane.)

Molecules are shown by their SMILES. Active and inactive are the calls of the source. No cut-off for these calls is given here.

For orientation: inhibition means the relative decrease from the control value, in per cent. In the case of `CS(=O)(=O)Nn1c(Sc2ccccc2C(=O)O)nc2sc(-c3ccccc3)cc2c1=O`, the Activity result in data set [1] and in data set [3] was “Non-toxic” throughout. For the same molecule, the inhibition result in data set [2] was “Active”. Further, the values for the inhibition in data set [4] and in data set [5] were 20% and 50%, respectively.

Turning to `Nn1c(SC(C(=O)O)c2ccccc2)nc2c([nH]c3ccccc32)c1=O` (configuration not stated), the Activity entry in data set [1] is “Non-toxic”.

Take `CS(=O)(=O)Nn1c(Sc2ccccc2C(=O)O)nc2ccsc2c1=O`: the Activity result in data set [1] is “Non-toxic”. Moreover, the outcome in data set [6] was Active.

With `CS(=O)(=O)Nn1c(Sc2ccc([N+](=O)[O-])cc2)nc2sc(-c3ccccc3)cc2c1=O`, the Activity entry in data set [1] and in data set [3] was “Non-toxic” each time. In addition, in data set [2], the inhibition result was “Active”. Further, the values for the inhibition in data set [4] and in data set [5] were 20% and 50%, respectively.

Turning to `O=c1c2sc3ccccc3c2nc2n1N=C(c1ccccc1)CS2`, in data set [1], the Activity entry is listed as “Non-toxic”. Further, the inhibition result in data set [4] is “inactive”.

With `Cc1sc2nc(SC3CCCCC3)n(NS(C)(=O)=O)c(=O)c2c1C`, the Activity result in data set [1] is recorded as “Non-toxic”. Moreover, the result in data set [6] was Active.

For the molecule `CS(=O)(=O)Nn1c(SC2CCCCC2)nc2sc(-c3ccccc3)cc2c1=O`, the Activity result in data set [1] is given as “Non-toxic”. Further, the fold change (FC) in data set [7] was 2.9.

Turning to `COc1ccc(C2=Nn3c(nc4sc(-c5ccccc5)cc4c3=O)SC2)cc1`, the Activity entry in data set [1] was “Non-toxic”. For the same molecule, the inhibition entry in data set [4] is “inactive”.

For the molecule `CCc1nn2c(=O)c3cc(-c4ccccc4)sc3nc2s1`, in data set [1], the Activity entry is given as “Non-toxic”.

With `CS(=O)(=O)Nn1c(Sc2ccc([N+](=O)[O-])cc2[N+](=O)[O-])nc2sc3c(c2c1=O)CCCC3`, the Activity entry in data set [1] is recorded as “Non-toxic”.

Consider `CS(=O)(=O)Nc1ccc([N+](=O)[O-])cc1OC1CCCCC1`, for which the inhibition entry in data set [8] was “Active”.

Turning to `CS(=O)(=O)Nn1c(Sc2ccccc2[N+](=O)[O-])nc2sc(-c3ccccc3)cc2c1=O`, the Activity entry in data set [1] and in data set [3] was “Non-toxic” in each case. For the same molecule, the inhibition entry in data set [2] was “Active”. Moreover, the inhibition in data set [4] stood at 20%; in data set [5], 50%.

In the case of `O=C1Nn2c(nc3c(sc4ccccc43)c2=O)SC1c1ccccc1` (configuration not stated), in data set [1], the Activity result is reported as “Non-toxic”. Further, the result in data set [6] was Active.

For `CS(=O)(=O)Nn1c(Sc2ccc(F)cc2F)nc2sc(-c3ccccc3)cc2c1=O`, the Activity result in data set [1] and in data set [3] was “Non-toxic” throughout. The inhibition result in data set [2] is “Active”. For the same molecule, the inhibition in data set [4] was over 50%; in data set [5] it was 50%.

For `CC(Sc1nc2c(sc3ccccc32)c(=O)n1N)C(=O)O` (configuration not stated), in data set [1], the Activity entry is “Non-toxic”.
